# From the EternaBench riboswitch data
# Tested on: MS2 coat protein
# Assay: apparent Kd, MS2 coat protein; higher = weaker binding; RNA-MaP array; FMN 200 µM where present
# Outline: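 Two titrations, one without ligand and one with constant ligand, were run with SNAP-549-labelled MS2 coat protein from 0.7 or 1.5 nM, doubling to 3 µM. The targets were designs transcribed by stalled E. coli RNA polymerase on Illumina sequencing-chip clusters, in 100 mM Tris-HCl pH 7.5, 80 mM KCl, 4 mM MgCl2, BSA, DTT, yeast tRNA and Tween-20. The apparent Kd is the median of filtered per-cluster binding-curve fits, with green signal normalised to red-channel RNA signal and control-cluster median Fmax.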
# [1] = designed as: ON switch for flavin mononucleotide, no ligand
# [2] = ligand present: flavin mononucleotide, designed as: ON switch for flavin mononucleotide
# [3] = designed as: OFF switch for flavin mononucleotide, no ligand
# [4] = ligand present: flavin mononucleotide, designed as: OFF switch for flavin mononucleotide
sequence,measurement,setting,value
AAUUAACUCACAGGAUAUAGCAGAGGUCGAGUAAACUUACAGGCGACGAGGCUAGAAGGGUGACCACAUGAGGAUCACCCAUGU,apparent Kd,[1],0.733 µM
same,apparent Kd,[2],0.131 µM
AAAUAACCUAGCAAAAUUUCCUAACAUGAGGAUCACCCAUGUAGAAGGCUGUCCUAAAAUAGGACAGAGGAUAUACGUGCUAGG,apparent Kd,[3],0.00501 µM
same,apparent Kd,[4],0.007 µM
CACUUGGCAGGAUAUGCAAUUUUAGACAUGAGGAUCACCCAUGUGAUCAUUCCAUAUUAUGCAGAAGGGCCUAAAC,apparent Kd,[3],0.199 µM
same,apparent Kd,[4],0.747 µM
UCGGCGCGAGGAUAUGCGGCUGGUGCUUCGGGCUCUGGCGUACAUGAGGAUCACCCAUGUAGAAGGCGCGCCGC,apparent Kd,[3],0.0131 µM
same,apparent Kd,[4],0.0143 µM
CCACAUGAGGAUCACCCAUGUGACUUCUGUGGCCCGGUGUUGCAGGAUAUCGCAAGGUUAGUUGACGAGAAGGGCGACGGUGGU,apparent Kd,[3],0.0311 µM
same,apparent Kd,[4],0.102 µM
GUACAUACAAAGUUACAUGAGGAUCACCCAUGUUUAUUGGGAAGAAGGGUAACAUUAUUAAAUAUAUAGGAUAUUUCACAAUUG,apparent Kd,[1],0.546 µM
same,apparent Kd,[2],0.283 µM
UAAACGUUCUAGAAGGUGCAUUUGUUAAACAAGCAAGGAUAUAGACAUGAGGAUCACCCAUGUCUAUUAGACAUCGGCCUACUU,apparent Kd,[3],0.00575 µM
same,apparent Kd,[4],0.00539 µM
UCAUCAAAUUGAACAUGAGGAUCACCCAUGUAGGAUUAGCCACAGGAUAUCCGUGCUAGAAUGUGGGAGAAGGGUGGUCACUCC,apparent Kd,[1],0.334 µM
same,apparent Kd,[2],0.0645 µM
GUAUGAGCGAUAGGAUAUACUGAGAUUGAAUGGGUAGAAGGAUCUCUUGUGAGGAAGACAUGAGGAUCACCCAUGUCACGGGCC,apparent Kd,[1],0.1 µM
same,apparent Kd,[2],0.175 µM
AAGUCCAGAGGAUAUCAGACGCGGCACAUGAGGAUCACCCAUGUAUUCCCGUCUGCCGACUGAGAAGGUUGGAAAG,apparent Kd,[3],0.012 µM
same,apparent Kd,[4],0.0178 µM
CGAAGUAGCACAGGAUAUCAUACAUGAGGAUCACCCAUGUCAAGAAACAAAUGAGAAGGGUGCAGGCGGUGUUGGAGCUGUUGC,apparent Kd,[1],0.0994 µM
same,apparent Kd,[2],0.0141 µM
GGAUUACAUGAGGAUCACCCAUGUGAGGAUAUCGAUGUCCAGUAGGGCGUGCGGGACUCGAGAAGGCACUUGGA,apparent Kd,[3],0.0475 µM
same,apparent Kd,[4],0.177 µM
GGAUGUCAAAGACAUCCAAAUCGAACAUGAGGAUCACCCAUGUAGGAUAUGCUACUCAAAGAGUAGCAGAAGGACAUGUGCUUU,apparent Kd,[3],0.0415 µM
same,apparent Kd,[4],0.223 µM
UUUAUAAAGAUAGGAUAUUGUAUAAUAAUUUAAUAAGAAGGAUCACACAUGAGGAUCACCCAUGUAUGAGGAUCACCCAUGUAU,apparent Kd,[3],0.0197 µM
same,apparent Kd,[4],0.0203 µM
AGCUGUGGCCGAGGAUAUCUACCUUCAAUAACCGAAAUAUAAUCGGACAUGAGGAUCACCCAUGUAGAGAAGGCGGUCUCAGCA,apparent Kd,[3],0.0148 µM
same,apparent Kd,[4],0.0962 µM
AAGUUGUCAGGAUAUCGUUAAUUUAGUUGUUUGUAUUAGUUCGAGAAGGGACAUGAGGAUCACCCAUGUUUGAA,apparent Kd,[3],0.0325 µM
same,apparent Kd,[4],0.0405 µM
CUUUUGUGAGGAUAUCAGUAGUAAUACAAUAGUAUUAUUACUGAGAAGGCACAUGAGGAUCACCCAUGUUCCUC,apparent Kd,[3],0.0409 µM
same,apparent Kd,[4],0.125 µM
AGCUACGUUUCGUAGCAGCUAGGUGAGGAUAUCCUUUUACAUGAGGAUCACCCAUGUUAGCCAUGGGAGAAGGCGCCUAGAAAG,apparent Kd,[1],0.498 µM
same,apparent Kd,[2],0.0377 µM
UAUAUAAUUAAGAGCUGGAACUCAACAUGAGGAUCACCCAUGUAGGAUAUCAGCACGAUAAGUGCUGAGAAGGACUACCAGCUC,apparent Kd,[3],0.0182 µM
same,apparent Kd,[4],0.0204 µM
GCGCAUGUCACAGGAUAUCCCAUAGUGUACAUGAGGAUCACCCAUGUACUGCAAUGCAGACACAAGGAGAAGGGUGAGACUCGU,apparent Kd,[1],0.0848 µM
same,apparent Kd,[2],0.0967 µM
